APJ agonist – agonists of human APJ apelin receptor; CHO-K1 APJ PathHunter beta-arrestin, luminescence; 0% DMSO wells, 100% apelin; P35414; 0.11% of 330,000 active; AID 2520; activation, % at 20 µM;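 active means activation more than six SD over the plate average, tested at 20 µM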
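Assay system: engineered CHO-K1 APJ arrestin reporter cells; Amount: 1000 CHO-K1 reporter cells seeded per well; Dosing: one dose, 20 µM compound, 1% DMSO; Times: compound stimulation 90 min at 25 °C, detection 60 min; Measured by: luminescent beta-gal fragment complementation, chemiluminescent substrate; Read-out: APJ–arrestin association signal; Controls: DMSO vs Apelin-13 10 nM.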
CXCR6 inh – CXCR6 (human) receptor inhibition. O00574. CHO-K1 PathHunter CXCR6 beta-arrestin, luminescence. inhibition, % at 20 µM. 0.36% of 360,000 active; in the data active means inhibition above about 34%, passing the limit was not always enough;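 further: antagonist mode with CXCL16 agonist at 10 nM final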
CCR6 antagonist – CCR6 (human) receptor antagonism | P51684 | CHO-K1 CCR6 PathHunter beta-arrestin, luminescence, CCL20-stimulated | inhibition, % at 20 µM | 0.49% of 340,000 active;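 active means compounds whose inhibition of the agonist-driven luminescence signal at 20 µM reaches about 50%, limit read from the data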;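 further: cells stimulated with CCL20 at 14 nM final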
Target sequence (P51684 whole entry, looked up): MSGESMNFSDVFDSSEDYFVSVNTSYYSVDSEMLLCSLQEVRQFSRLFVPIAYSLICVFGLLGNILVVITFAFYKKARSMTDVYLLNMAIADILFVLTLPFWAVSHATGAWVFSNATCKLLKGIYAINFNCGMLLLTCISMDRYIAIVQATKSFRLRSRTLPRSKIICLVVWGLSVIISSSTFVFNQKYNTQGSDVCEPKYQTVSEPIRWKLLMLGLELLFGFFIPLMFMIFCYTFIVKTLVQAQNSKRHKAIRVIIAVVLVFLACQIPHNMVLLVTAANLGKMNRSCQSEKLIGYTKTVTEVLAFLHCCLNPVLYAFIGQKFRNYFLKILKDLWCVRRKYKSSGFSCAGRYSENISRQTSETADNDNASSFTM
EBI2 antag – blocks human EBI2 receptor beta-arrestin signaling. P32249. EBI2 beta-arrestin recruitment, luminescence, 7a,25-OHC stimulated. inhibition, % at 5 µM. 0.81% of 360,000 active. AID 651636; in the data active means inhibition above about 38%;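 further: enzyme fragment complementation signal reports receptor beta-arrestin coupling in cells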
HTR2A ag – activates the mouse 5-HT2A serotonin receptor; P35363; CHO-K1 mHTR2A beta-arrestin complementation, luminescence; percent of 30 µM serotonin response; activation, % at 7.6 µM; 0.66% of 360,000 active; AID 624169;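 active means activation above a run cutoff, the mean activation of all tested compounds plus 3 SD, cut at about 14% in these data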
APJ antagonist – blocks the human apelin receptor APJ. 0.32% of 330,000 active. AID 2521. CHO-K1 APJ beta-arrestin complementation, luminescence. inhibition, % at 20 µM;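 active means inhibition above about 40% at 20 µM, limit read from the data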;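 further: cells challenged with 10 nM apelin-13 agonist together with compound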
EBI2 conf – EBI2 (human) antagonism, single concentration confirmation; 29% of 2,400 active; shares compounds with EBI2 antag; inhibition, % at 5 µM; AID 651997; EBI2 beta-arrestin luminescence, 7a,25-OHC antagonism;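 active means inhibition of at least 50%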
EBI2 agonist – activates EBI2, counter-screen for EBI2 antagonists; shares compounds with EBI2 antag; EBI2-expressing cells, agonist mode, luminescence, 60 min; 0% vehicle, 100% 7α,25-dihydroxycholesterol control; activation, % at 5 µM; 2,400 tested, under 10 active; AID 652000;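 active means activation of at least 50%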
bGal cs – inhibits E. coli beta-galactosidase, counter-screen for EBI2 antagonists; AID 652176; inhibition, % at 5 µM; shares compounds with EBI2 antag; purified beta-galactosidase, luminescent Galacton Star, 15 min; 1% of 2,400 active;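 active means replicate-average signal at least 3 plate SD below neutral wells, shown as high inhibition, flagging enzyme-inhibiting false positives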;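 further: higher means stronger loss of beta-gal luminescence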
Of the large screens only hits and unclear results are named; the others gave an inactive call (follow-up assays come after a bar, where shown). Only some compounds are listed: those with a hit (about 2.1% of all), similar ones and a draw of the others.

COc1ccc(C(=O)OCC(=O)NCC2CCCCC2)c(OC)c1	none
CCCS(=O)(=O)N1CCN(C(=O)c2ccc(-c3ccccc3)cc2)CC1	EBI2 antag 73.4 | EBI2 conf inactive | EBI2 agonist inactive | bGal cs inactive
CC(C)c1nc(CN2CCCCC2)cc(=O)[nH]1	none
COc1ccc(-c2cc3nc(-c4ccccc4)cc(N4CCCC(O)C4)n3n2)cc1 (stereo unspecified)	EBI2 antag 66 | EBI2 conf 55 | EBI2 agonist inactive | bGal cs inactive
COc1ccc(CNC(=O)C2CCN(C(=O)c3ccc(-c4ccccc4)cc3)CC2)cc1	EBI2 antag 68.2 | EBI2 conf inactive | EBI2 agonist inactive | bGal cs inactive
Cc1ccsc1/C=N/NC(=O)CSCc1ccc(Cl)cc1	none
CCC(C)/C=C/C1=CC2=C(Cl)C(=O)C3(C)OC(=O)C(C(=O)C(C)C(C)O)C3C2=CO1 (stereo unspecified)	none
Cc1cc(C(=O)COC(=O)C2CCN(C(=O)c3ccc(Cl)cc3)CC2)c(C)n1CC1CCCO1 (stereo unspecified)	EBI2 antag 73 | EBI2 conf 51 | EBI2 agonist inactive | bGal cs inactive
CCOC(=O)C1CCN(C(=O)c2cc3cc(Cl)ccc3[nH]2)CC1	EBI2 antag 88.6 | EBI2 conf 66.7 | EBI2 agonist inactive | bGal cs inactive
CCOC(=O)N1CCN(C(=O)COc2ccc(Cl)cc2)CC1	EBI2 antag 83 | EBI2 conf 55 | EBI2 agonist inactive | bGal cs inactive
CCCOC(=O)c1ccc(NC(=O)CSC2=Nc3ccccc3C3CC=NN23)cc1 (stereo unspecified)	EBI2 antag 39.6 | EBI2 conf inactive | EBI2 agonist inactive | bGal cs inactive
COc1cccc(-c2cc(C(=O)N3CCN(C(c4ccccc4)c4ccccc4)CC3)no2)c1	EBI2 antag 87 | EBI2 conf 81 | EBI2 agonist inactive | bGal cs inactive
O=C(O)C1C2CCC(C2)C1C(=O)NCCc1ccc(F)cc1 (stereo unspecified)	none
Cc1ccc2[nH]c(C(=O)N3CCN(c4cccc(Cl)c4)CC3)cc2c1	EBI2 antag 54.2 | EBI2 conf inactive | EBI2 agonist inactive | bGal cs inactive
COc1ccccc1N1CCN(C(=O)c2cc(-c3cccs3)on2)CC1	EBI2 antag 67.2 | EBI2 conf 51.8 | EBI2 agonist inactive | bGal cs inactive
Cc1cc(C)c2cc(C(=O)N3CCC(C(=O)c4ccc(F)cc4)CC3)[nH]c2c1	EBI2 antag 90 | EBI2 conf 84 | EBI2 agonist inactive | bGal cs inactive
Cc1ccc(C)c(N(C(=O)c2snc(C(N)=O)c2N)C(C(=O)NCC2CCCO2)c2ccc(C)o2)c1 (stereo unspecified)	none
O=C(NCc1ccncc1)[C@@H]1CCCN1C(=O)[C@@H]1CCCN1C(=O)c1ccccc1Cl	none (no result: APJ agonist, CCR6 antagonist, APJ antagonist)
O=C(COc1ccccc1Cl)N1CCN(C(=O)c2ccco2)CC1	none
Cc1cc(CSCc2ccc(Cl)cc2)no1	none
Cc1cccc(N(CC(=O)NC(C)(C)C)C(=O)CCC(=O)Nc2ccccn2)c1	none
O=C1CC(C(=O)N2CCN(S(=O)(=O)c3cccc(F)c3)CC2)CN1Cc1ccccc1Cl (stereo unspecified)	EBI2 antag 61.7 | EBI2 conf inactive | EBI2 agonist inactive | bGal cs inactive
CCN1CCN(C(=O)c2cc3cc(F)ccc3[nH]2)CC1	EBI2 antag 55.2 | EBI2 conf inactive | EBI2 agonist inactive | bGal cs inactive
CCCCN1C(=O)CC(C(=O)O)C1c1ccc(OC)cc1 (stereo unspecified)	none
Cc1ccc(/C=C/C(=O)NC(=S)N2CCN(c3ccc(F)cc3)CC2)cc1	EBI2 antag 47.7 | EBI2 conf inactive | EBI2 agonist inactive | bGal cs inactive
CC(=O)c1ccc(S(=O)(=O)N(C)CC(=O)N2CCCCCC2)cc1	none
COC(=O)NNC(=O)c1ccccc1OC	none
